# Bioassay records: PubChem BioAssay, several laboratories
# STEP block: blocks human striatal-enriched tyrosine phosphatase; P54829; recombinant STEP, OMFP fluorogenic substrate, fluorescence; inhibition, % at 20 µM; 360,000 compounds, 0.25% hits; AID 588621;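 active = inhibition at 20 µM, scaled per plate between control wells, above about 37%, limit read from the data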;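 also: 0% = DMSO with enzyme and substrate and 100% = substrate only without enzyme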
#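 Measure: Control-normalized % inhibition with plate pattern correction | Test system: STEP phosphatase, cell-free reaction | Medium: pH 6.0 Bis-Tris with DTT and Tween 20 | Technique: Fluorescence, 480/540 nm | Times: Reaction 20 min, ambient temperature | Doses: Single compound dose of 20 µM, 1% DMSO final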
# Scp1 inh: Scp-1 (human) phosphatase inhibition. inhibition, % at 20 µM. Recombinant Scp1, phosphopeptide, malachite green phosphate absorbance. 340,000 compounds, 0.88% hits. Q9GZU7. AID 493091;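 active = inhibition above about 50% at 20 µM, limit read from the data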;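 also: plate controls were DMSO wells with enzyme for no effect and wells lacking enzyme for full effect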
#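 Incubation: 45 min enzyme reaction at room temperature / System: truncated SCP-1 phosphatase (76-261aa) / Reagent: Phospho 17-mer peptide substrate / Buffer or medium: Acidic Tris acetate buffer with magnesium and detergent / Signal: absorbance at 630 nm / Doses: one concentration, 20 µM, with 1.0% DMSO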
# LMPTP inh: LMPTP (human) inhibition | P24666 | recombinant LMPTP-A, OMFP fluorogenic substrate, fluorescence intensity | inhibition, % at 20 µM | 360,000 compounds, 0.22% hits;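 active = compounds that cut the enzyme signal by at least half of the control window in the single-dose screen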;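 also: plate controls were DMSO wells with enzyme plus substrate for no effect and substrate without enzyme for full effect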
#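 Test system: LMPTP-A phosphatase enzyme. Amount: LMPTP-A at 0.625 nM final in the reaction. Reagent: OMFP substrate, 400 µM final. Times: 50 min at room temperature. Signal: endpoint fluorescence intensity from OMFP dephosphorylation. Read-out basis: % inhibition. Benchmarks: no-enzyme and uninhibited controls.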
# DSG3 Ab inh: inhibitors of pemphigus antibody binding to human desmoglein-3; binding (percent of control), % at 10 µM; 310,000 compounds, 0.48% hits; P32926; DSG3-coupled beads, scFv-anti-DSG3-GFP binding, flow cytometry; active compounds read low;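 active = binding more than 3 SD below its plate's average and above zero; inconclusive = below that plate limit but binding exactly zero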;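 also: hits lower antibody fragment binding to DSG3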
# Target sequence (P32926 whole entry, looked up, the tested form may be a part): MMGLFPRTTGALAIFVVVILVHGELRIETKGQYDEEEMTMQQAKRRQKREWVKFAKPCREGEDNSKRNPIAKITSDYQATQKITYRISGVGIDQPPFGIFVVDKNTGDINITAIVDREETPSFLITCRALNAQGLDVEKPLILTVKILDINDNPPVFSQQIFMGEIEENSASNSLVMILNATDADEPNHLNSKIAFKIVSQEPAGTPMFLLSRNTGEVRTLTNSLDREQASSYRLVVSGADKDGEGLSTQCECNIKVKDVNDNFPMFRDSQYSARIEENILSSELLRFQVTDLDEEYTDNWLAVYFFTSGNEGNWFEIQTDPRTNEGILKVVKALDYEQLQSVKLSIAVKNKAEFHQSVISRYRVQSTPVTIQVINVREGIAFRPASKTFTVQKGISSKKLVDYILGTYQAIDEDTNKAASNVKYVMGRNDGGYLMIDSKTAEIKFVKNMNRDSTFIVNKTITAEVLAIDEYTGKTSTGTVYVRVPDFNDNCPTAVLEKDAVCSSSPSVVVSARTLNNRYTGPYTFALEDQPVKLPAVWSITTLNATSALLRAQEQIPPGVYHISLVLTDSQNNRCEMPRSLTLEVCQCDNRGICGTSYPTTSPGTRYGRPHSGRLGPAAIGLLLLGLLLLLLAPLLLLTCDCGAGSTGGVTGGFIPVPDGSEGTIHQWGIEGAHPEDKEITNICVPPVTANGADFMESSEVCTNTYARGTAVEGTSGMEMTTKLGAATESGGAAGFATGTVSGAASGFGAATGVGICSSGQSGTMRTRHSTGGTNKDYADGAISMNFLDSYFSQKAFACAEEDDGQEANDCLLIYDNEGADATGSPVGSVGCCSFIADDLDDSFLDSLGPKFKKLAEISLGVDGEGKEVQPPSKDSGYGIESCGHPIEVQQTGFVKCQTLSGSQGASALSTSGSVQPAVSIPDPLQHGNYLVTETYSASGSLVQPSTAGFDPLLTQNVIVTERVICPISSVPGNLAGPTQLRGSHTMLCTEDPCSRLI
# SUMO1 PPI mod: alters human SUMO1 binding to SIM partners | P63165 | SUMO1 binding to a labelled peptide, TR-FRET, 1 h | inhibition, % at 20 µM | 360,000 compounds, 0.33% hits | AID 602429; in the data active = inhibition above about 37%
# Scp1 confirm: confirmation of human Scp-1 phosphatase inhibitors. recombinant SCP-1 catalytic domain, phosphate release, malachite green absorbance. 2,500 compounds, 61% hits. inhibition, % at 20 µM. AID 540281. shares compounds with Scp1 inh;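 also: plate controls were DMSO with enzyme for no effect and buffer wells lacking enzyme for full effect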
# MG interference: colorimetric interference in Scp-1 counter-screen; Colorimetric interference counterscreen, malachite green absorbance 630 nm; 2,500 tested, under 10 active; shares compounds with Scp1 inh; apparent inhibition (interference), % at 20 µM;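 also: compounds added after enzyme reaction finished so only phosphate colour detection is probed; plate controls were DMSO wells with completed Scp-1 reaction for no effect and substrate wells lacking enzyme for full effect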
# Scp1 DSF: binds human Scp-1, shifting its melting temperature; Recombinant SCP1, Sypro Orange thermal shift Tm; 1,500 compounds, 25% hits; AID 540329; thermal shift relative to vanadate control, % at 40 µM; shares compounds with Scp1 inh;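 active = substances whose mean melting-temperature shift, as a percentage of the reference inhibitor's shift, reaches about 5.3%, limit read from the data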;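 also: 0% = Tm of DMSO wells and 100% = Tm with sodium orthovanadate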
# * marks the source's active call; other numbers are inactive results; ? = inconclusive; nt = not tested or not shown. Shown are actives, neighbours in structure and some others; about 1.7% of the full set was active somewhere.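 The calls were made as follows, unless noted: active = inhibition of at least 30% at 20 µM; inactive = the rest.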
SMILES,STEP block,Scp1 inh,LMPTP inh,DSG3 Ab inh,SUMO1 PPI mod,Scp1 confirm,MG interference,Scp1 DSF
COC(=O)[C@@H](NS(=O)(=O)c1cc(Br)ccc1Br)C(C)C,1,nt,0,99,4,nt,nt,nt
Cc1ccc(C(=O)Nc2nccs2)cc1,-2,-4,-3,nt,2,nt,nt,nt
Cc1noc(C)c1C(=O)Nc1nnc(-c2ccccc2)s1,6,67*,-1,103,2,-24,-22,nt
COc1ccc(S(=O)(=O)N2CCOCC2)cc1NC(=O)c1cccc(-n2cccc2)c1,0,58*,13,91,23,-7,-18,nt
O=C(CSc1ncccc1-c1nc2ccccc2[nH]1)NCc1ccco1,-1,56*,6,102,21,66*,-3,6.5*
Cc1ccc(NC(=O)c2cc(-c3ccc(C)c(C)c3O)n[nH]2)cc1C,12,99*,20,98,14,67*,-5,7.5*
COC(=O)/C=C/c1ccccc1S(=O)(=O)N(Cc1ccccc1)Cc1ccco1,2,73*,1,107,1,30,-26,nt
COc1ccc(CNC(=O)COC(=O)c2ccc(S(=O)(=O)NCc3ccco3)cc2)cc1,6,55*,2,nt,2,61*,-12,-1
COc1cccc(C2=Nc3cccc4cccc(c34)N2)c1,2,-5,6,98,5,nt,nt,nt
CCCCOc1ccc(CNC(=O)NS(=O)(=O)c2ccc(OCC(C)C)cc2)cc1,0,52*,-1,98,2,39*,-11,-15
CC(C)Nc1ncnc2c1ncn2[C@H]1CN(C2CCCC2)C[C@@H](CO)O1,1,nt,-1,nt,1,nt,nt,nt
Cc1ccc(-c2nc(NCc3ccc(F)cc3)n(S(C)(=O)=O)n2)cc1,0,-9,4,107,-1,nt,nt,nt
N#Cc1ccsc1NC(=O)COC(=O)C1=NNC(=O)CC1,0,71*,62*,nt,38*,49*,-11,5
Cc1oc2c(CN3CCCCC3C)c(O)ccc2c(=O)c1-c1ccc(Br)cc1 (stereo not given),0,-4,1,108,-2,nt,nt,nt
CCN(CC)CCCn1c2c(c(SCC(=O)Nc3nc4ccccc4s3)nc1=O)CCC2,-1,8,2,105,-5,nt,nt,nt
CCc1nc2ccc(C(=O)NCCc3ccco3)cc2nc1CC,2,-7,0,nt,-7,nt,nt,nt
C[C@H]1CN(c2ccccc2)C(=O)[C@@H]1CC(=O)Nc1ccc(Br)cc1,3,nt,0,108,-2,nt,nt,nt
COc1ccc2c(c1)c(=O)oc1c(C)c(OCC(=O)N3CCc4ccccc4C3)ccc12,-2,-3,1,106,2,nt,nt,nt
COc1ccccc1NC(C)=[N+](C)CCNS(=O)(=O)c1ccc(Cl)cc1,0,96*,-1,103,3,81*,-15,-9
CN(c1ccccc1)S(=O)(=O)c1cccc(NC(=O)CN2C(=O)NC3(CCCC3)C2=O)c1,-5,1,-1,106,4,nt,nt,nt
CCCC[n+]1c2ccccc2cc2ccccc21,0,31,3,86,-8,nt,nt,nt
Cc1cccc(N2CCN(C(=O)Cc3ccccc3[N+](=O)[O-])CC2)c1C,1,-8,0,93,-19,nt,nt,nt
CC1CCCCN1C(=O)CNCC1CCCO1 (stereo not given),4,-6,-1,102,5,nt,nt,nt
O=C(COc1ccccc1)NCc1ccco1,2,-4,-2,115,0,nt,nt,nt
COc1ccc(/C=C\c2nc(O)c([N+](=O)[O-])c(=O)[nH]2)cc1O,0,-3,-2,98,-2,nt,nt,nt
SMILES,STEP block,Scp1 inh,LMPTP inh,DSG3 Ab inh,SUMO1 PPI mod,Scp1 confirm,MG interference,Scp1 DSF
CCOC(=O)c1ccc2c(c1)N(CC)C(=O)c1ccccc1S2,0,83*,1,87,6,13,-9,nt
FC(F)(F)c1cnc(C(c2ccccc2)c2ncn[nH]2)c(Cl)c1 (stereo not given),-1,98*,-2,103,3,2,-3,nt
C=CCN(Cc1cccs1)C(=O)COc1ccc2c(c1)OCO2,1,-8,-1,96,10,nt,nt,nt
O=C1NC2c3c(Cl)sc(Cl)c3C(=O)C2O1 (stereo not given),16,79*,14,81,9,71*,-11,18*
CN(Cc1cnc2nc(N)nc(N)c2n1)c1ccc(C(=O)NC(CCC(=O)O)C(=O)O)cc1 (stereo not given),0,62*,6,71,4,70*,-7,4
O=C(O)c1cc(N2C(=O)C=CC2=O)cc(N2C(=O)C=CC2=O)c1,27,82*,3,102,50*,50*,-7,-4
Cc1ccc(CN2CCSc3ccc(C(=O)NCCCN4CCN(C)CC4)cc32)cc1,-3,-9,-8,105,-5,nt,nt,nt
O=C(c1cc2ncc(Br)cn2n1)N1CCN(C(=O)c2ccco2)CC1,1,56*,-1,nt,6,43*,-11,-10
C[N+]1(CCCOC(=O)C2(c3ccccc3)CCCC2)CCOCC1,-1,74*,0,185,21,37*,-14,1
CN(/C=C/C(=O)C(F)(F)F)Cc1ccccc1,-2,-1,-1,106,-5,nt,nt,nt
COc1ccccc1NC(=O)Cn1c([N+](=O)[O-])cnc1C,-4,-2,-2,109,-1,nt,nt,nt
CNc1nc2c(C)cccn2c(=O)c1C=NCc1ccccc1,0,-4,-1,105,-9,nt,nt,nt
CCCCCC(=O)Nc1cccc(C2=NOC3(C2)C[C@@H](C(N)=O)N(C(=O)C2(C)CC2)C3)c1 (stereo not given in full),-1,15,0,96,4,nt,nt,nt
Nc1ccccc1C(=O)N1O[C@@H]2C=C[C@H]1CC2,0,1,0,105,1,nt,nt,nt
